# According to ChEMBL document CHEMBL1133742, “17beta-O-Aminoalkyloximes of 5beta-androstane-3beta,14beta-diol with digitalis-like activity: synthesis, cardiotonic activity, structure-activity relationships, and molecular modeling of the Na(+),K(+)-ATPase receptor” (J Med Chem, 2000):
# pEC50, pIC50: −log10 of the molar value.
# Assays:
# [1] = Percent increase in force of contraction in vitro determined using electrically driven guinea pig left atrium.; format: functional; conditions: Cavia porcellus, Cardiac atrium
# Procedure, shortened: (§1)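 Isolated guinea pig atria in solution bubbled with 95% O2/5% CO2, field-stimulated by platinum electrodes at 1 Hz (1 ms square pulses, twice threshold voltage). After 60 min equilibration, cumulative concentrations added, each held until maximal response or arrhythmia.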
# [2] = target: Sodium/potassium-transporting ATPase; test: In vitro inhibitory concentration against dog kidney Na+/K+ ATPase; format: protein-complex assay, Canis lupus familiaris
# Procedure, shortened: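 Na+,K+-ATPase isolated and purified from dog kidney. Inhibition measured as percent hydrolysis of 32P-ATP with versus without compound. […] Single-concentration entries report percent inhibition at the stated concentration. Compounds tested within 1–4 h of dissolution.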
# Cavia porcellus [3] = test: Compound dose producing maximum increase in dP/dt, in anesthetized guinea pig during slow intravenous infusion of 11.0 uM solution.; format: functional
# Procedure, shortened: (§2)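 Anesthetized guinea pigs with jugular vein cannula and tracheal intubation (spontaneous respiration); +dP/dt recorded. Compound dissolved in DMSO, diluted with physiological solution to 1% DMSO final, infused IV at 0.16 mL/min until death or up to 90 min. Starting infusate concentration was based on the atrial EC50. Doses for maximal inotropic effect and for death determined; ED80 taken from dose–response curves. Means ± SEM where possible.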
# [4] = In vitro maximum inotropic effect on contractile force of an electrically driven guinea pig left atrium.; format: functional, Cavia porcellus, Cardiac atrium; procedure, shortened: as §1
# Cavia porcellus [5] = test: Compound dose causing lethality in anesthetized guinea pig during slow intravenous infusion of 11.0 uM solution.; format: toxicity, organism-based; conditions: in vivo; procedure, shortened: as §2
# Cavia porcellus [6] = organism: Cavia porcellus; test: Concentration producing 50% of the maximal increase in the force of contraction in isolated guinea pig left atrium; format: functional; conditions: Cardiac atrium; procedure, shortened: as §1
# Cavia porcellus [7] = test: Compound dose producing 80% of increase in dP/dt in anesthetized guinea pig during slow intravenous infusion of 11.0 uM solution.; format: functional; procedure, shortened: as §2
# Cavia porcellus [8] = test: Compound dose producing maximum inotropic effect in anesthetized guinea pig during slow intravenous infusion of 11.0 uM solution.; format: functional; procedure, shortened: as §2
# Cavia porcellus [9] = test: Compound dose producing maximum inotropic effect in anesthetized guinea pig during slow intravenous infusion of 12.8 uM solution.; format: functional; procedure, shortened: as §2
# Cavia porcellus [10] = test: Compound dose causing lethality in anesthetized guinea pig during slow intravenous infusion of 12.8 uM solution.; format: toxicity, organism-based; conditions: in vivo; procedure, shortened: as §2
# Cavia porcellus [11] = test: Compound dose producing maximum increase in dP/dt, in anesthetized guinea pig during slow intravenous infusion of 12.8 uM solution.; format: functional; procedure, shortened: as §2
# Cavia porcellus [12] = test: Compound dose producing 80% of increase in dP/dt in anesthetized guinea pig during slow intravenous infusion of 12.8 uM solution.; format: functional; procedure, shortened: as §2
# Cavia porcellus [13] = test: Compound dose producing maximum inotropic effect in anesthetized guinea pig during slow intravenous infusion of 375 uM solution.; format: functional; procedure, shortened: as §2
# Cavia porcellus [14] = test: Compound dose causing lethality in anesthetized guinea pig during slow intravenous infusion of 375 uM solution.; format: toxicity, organism-based; conditions: in vivo; procedure, shortened: as §2
# Cavia porcellus [15] = test: Compound dose producing maximum increase in dP/dt, in anesthetized guinea pig during slow intravenous infusion of 375 uM solution.; format: functional; procedure, shortened: as §2
# Cavia porcellus [16] = test: Compound dose producing 80% of increase in dP/dt in anesthetized guinea pig during slow intravenous infusion of 375 uM solution.; format: functional; procedure, shortened: as §2
# Cavia porcellus [17] = test: Compound dose producing maximum increase in dP/dt, in anesthetized guinea pig during slow intravenous infusion of 51.2 uM solution.; format: functional
# Procedure, shortened: (§3)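 Anesthetized guinea pig; jugular vein cannula, trachea intubated, spontaneous respiration. After stabilization, compound in physiological solution with 1% DMSO (final) infused at 0.16 mL/min until death or up to 90 min. Infused concentration chosen from the paced guinea pig atria EC50. Read-out is +dP/dt. Doses for the maximal inotropic increase and for death were determined; ED80 (80% increase over basal) came from dose-response curves. Means ± SEM.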
# Cavia porcellus [18] = test: Compound dose producing 80% of increase in dP/dt in anesthetized guinea pig during slow intravenous infusion of 51.2 uM solution.; format: functional; procedure, shortened: as §3
# Cavia porcellus [19] = test: Compound dose producing maximum inotropic effect in anesthetized guinea pig during slow intravenous infusion of 51.2 uM solution.; format: functional; procedure, shortened: as §3
# Cavia porcellus [20] = test: Compound dose causing lethality in anesthetized guinea pig during slow intravenous infusion of 51.2 uM solution.; format: toxicity, organism-based; conditions: in vivo; procedure, shortened: as §2
# Cavia porcellus [21] = test: Compound dose producing maximum inotropic effect in anesthetized guinea pig during slow intravenous infusion of 1000 uM solution.; format: functional; procedure, shortened: as §2
# Cavia porcellus [22] = test: Compound dose producing maximum increase in dP/dt, in anesthetized guinea pig during slow intravenous infusion of 1000 uM solution.; format: functional; procedure, shortened: as §2
# Cavia porcellus [23] = test: Compound dose producing 80% of increase in dP/dt in anesthetized guinea pig during slow intravenous infusion of 1000 uM solution.; format: functional; procedure, shortened: as §2
# Cavia porcellus [24] = test: Compound dose causing lethality in anesthetized guinea pig during slow intravenous infusion of 1000 uM solution.; format: toxicity, organism-based; conditions: in vivo; procedure, shortened: as §2
# Cavia porcellus [25] = test: Compound dose producing maximum inotropic effect in anesthetized guinea pig during slow intravenous infusion of 220 uM solution.; format: functional; procedure, shortened: as §2
# Cavia porcellus [26] = test: Compound dose producing maximum increase in dP/dt, in anesthetized guinea pig during slow intravenous infusion of 220 uM solution.; format: functional; procedure, shortened: as §2
# Cavia porcellus [27] = test: Compound dose producing 80% of increase in dP/dt in anesthetized guinea pig during slow intravenous infusion of 220 uM solution.; format: functional; procedure, shortened: as §2
# Cavia porcellus [28] = test: Compound dose causing lethality in anesthetized guinea pig during slow intravenous infusion of 220 uM solution.; format: toxicity, organism-based; conditions: in vivo; procedure, shortened: as §2
# Cavia porcellus [29] = test: Compound dose producing maximum increase in dP/dt, in anesthetized guinea pig during slow intravenous infusion of 41.4 uM solution.; format: functional; procedure, shortened: as §2
# Cavia porcellus [30] = test: Compound dose producing maximum inotropic effect in anesthetized guinea pig during slow intravenous infusion of 41.4 uM solution.; format: functional; procedure, shortened: as §2
# Cavia porcellus [31] = test: Compound dose causing lethality in anesthetized guinea pig during slow intravenous infusion of 41.4 uM solution.; format: toxicity, organism-based; conditions: in vivo; procedure, shortened: as §2
# Cavia porcellus [32] = test: Compound dose producing 80% of increase in dP/dt in anesthetized guinea pig during slow intravenous infusion of 41.4 uM solution.; format: functional; procedure, shortened: as §2
smiles,measurement,setting,value
CN(C)CCO/N=C/C=C/[C@H]1CC[C@]2(O)[C@@H]3CC[C@@H]4C[C@@H](O)CC[C@]4(C)[C@H]3CC[C@]12C.O=C(O)C(=O)O,Emax,[1],191%
same,pIC50,[2],7.52
same,Emax,Cavia porcellus [3],110%
same,Concentration giving maximal inotropic effect,[4],0.3 µM
same,LD,Cavia porcellus [5],0.385 µM/kg
same,pEC50,Cavia porcellus [6],7.24
same,ED80,Cavia porcellus [7],0.185 µM/kg
same,Emax,Cavia porcellus [8],0.275 µM/kg
CC(/C=N/OCCN)=C\[C@H]1CC[C@]2(O)[C@@H]3CC[C@@H]4C[C@@H](O)CC[C@]4(C)[C@H]3CC[C@]12C.O=C(O)/C=C/C(=O)O,Emax,[1],115%
same,pIC50,[2],7.52
same,Emax,Cavia porcellus [9],0.201 µM/kg
same,LD,Cavia porcellus [10],0.292 µM/kg
same,pEC50,Cavia porcellus [6],7.15
same,Emax,Cavia porcellus [11],152%
same,ED80,Cavia porcellus [12],0.128 µM/kg
CC(/C=N/OCCCN)=C\[C@H]1CC[C@]2(O)[C@@H]3CC[C@@H]4C[C@@H](O)CC[C@]4(C)[C@H]3CC[C@]12C.O=C(O)C(=O)O,Emax,[1],90%
same,Emax,Cavia porcellus [13],0.884 µM/kg
same,pIC50,[2],6.70
same,LD,Cavia porcellus [14],1.67 µM/kg
same,pEC50,Cavia porcellus [6],6.77
same,Emax,Cavia porcellus [15],99%
same,ED80,Cavia porcellus [16],0.447 µM/kg
C[C@H]1O[C@@H](O[C@H]2[C@@H](O)C[C@H](O[C@H]3[C@@H](O)C[C@H](O[C@H]4CC[C@@]5(C)[C@H](CC[C@@H]6[C@@H]5C[C@@H](O)[C@]5(C)[C@@H](C7=CC(=O)OC7)CC[C@]65O)C4)O[C@@H]3C)O[C@@H]2C)C[C@H](O)[C@@H]1O [DIGOXIN],Emax,[1],184%
same,Emax,Cavia porcellus [17],167%
same,Concentration giving maximal inotropic effect,[4],1 µM
same,ED80,Cavia porcellus [18],0.205 µM/kg
same,dose to obtain Emax,Cavia porcellus [19],0.576 µM/kg
same,pEC50,Cavia porcellus [6],6.42
same,LD,Cavia porcellus [20],1.25 µM/kg
C[C@]12CC[C@H](O)C[C@H]1CC[C@@H]1[C@@H]2CC[C@]2(C)[C@@H](/C=N/OCCCCN)CC[C@]12O.O=C(O)C(=O)O,Emax,[1],92%
same,pIC50,[2],6.30
same,Emax,Cavia porcellus [21],5.03 µM/kg
same,pEC50,Cavia porcellus [6],5.54
same,Emax,Cavia porcellus [22],148%
same,ED80,Cavia porcellus [23],1.41 µM/kg
same,LD,Cavia porcellus [24],14.8 µM/kg
CN(C)CCO/N=C\CC[C@H]1CC[C@]2(O)[C@@H]3CC[C@@H]4C[C@@H](O)CC[C@]4(C)[C@H]3CC[C@]12C.O=C(O)C(=O)O,Emax,Cavia porcellus [25],3.65 µM/kg
same,Emax,[1],150%
same,pIC50,[2],7.00
same,Emax,Cavia porcellus [26],132%
same,ED80,Cavia porcellus [27],0.814 µM/kg
same,pEC50,Cavia porcellus [6],6.19
same,LD,Cavia porcellus [28],7.83 µM/kg
C[C@]12CC[C@H](O)C[C@H]1CC[C@@H]1[C@@H]2CC[C@]2(C)[C@@H](/C=N/OCCCN)CC[C@]12O.O=C(O)C(=O)O,Emax,[1],126%
same,Emax,Cavia porcellus [29],163%
same,pIC50,[2],7.70
same,Emax,Cavia porcellus [30],0.435 µM/kg
same,LD,Cavia porcellus [31],0.663 µM/kg
same,pEC50,Cavia porcellus [6],6.74
same,ED80,Cavia porcellus [32],0.24 µM/kg
